Measured values from ChEMBL document CHEMBL1154353, “Stereoselective behavior of the functional diltiazem analogue 1-[(4-chlorophenyl)sulfonyl]-2-(2-thienyl)pyrrolidine, a new L-type calcium channel blocker” (J Med Chem, 2009).

Tests used:
Ileum [1] = experiment: Muscle relaxant activity in 80 mM K+-depolarized guinea pig ileum longitudinal smooth muscle assessed as inhibition of calcium-induced contraction at 10 uM; type: functional, Cavia porcellus
Procedure, shortened: (§1)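 Guinea pig ileum longitudinal smooth muscle, 2 cm segments under 300-400 mg resting tension. Isometric recording in PSS, washed every 20 min for 1 h, then depolarized with 80 mM K+. Compounds added cumulatively in DMSO. Reported as % inhibition of calcium-induced contraction. IC50 from log concentration-response curves by Probit analysis.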

[2] = Negative chronotropic activity in guinea pig right atrium assessed as decrease in atrial rate at 50 uM relative to control; type: functional, Cavia porcellus, Cardiac atrium; parameters: scale not given: the % may be the effect or the level left
Procedure, shortened: (§2)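 Spontaneously beating guinea pig right atria in PSS at 35 °C, pH 7.4, 95% O2-5% CO2, pretreatment rate 170-195 beats/min. Cumulative concentrations 0.1-100 μM, each added at steady state, DMSO ≤0.3%. Reported as % decrease in atrial rate vs control, n = 6-8.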

Aorta [3] = experiment: Vasorelaxant activity in 80 mM K+-depolarized guinea pig thoracic aortic strip assessed as inhibition of calcium-induced contraction at 100 uM; type: functional, Cavia porcellus
Procedure, shortened: (§3)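 Helicoidal guinea pig aortic strips in PSS at 35 °C, contracted with 80 mM KCl (equimolar substitution for Na+), plateau reached in about 45 min. Cumulative concentrations 0.1-500 μM in DMSO vehicle. Reported as % inhibition of contraction. IC50 by Probit analysis from log concentration-response curves (n = 6-8), not calculated when maximum effect was <50%.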

Ileum [4] = experiment: Muscle relaxant activity in 80 mM K+-depolarized guinea pig ileum longitudinal smooth muscle assessed as inhibition of calcium-induced contraction at 5 uM; type: functional, Cavia porcellus; procedure, shortened: as §1
[5] = biological target: T1, Voltage-gated L-type calcium channel (Rattus norvegicus, UniProt P22002+Q02485+P27732); experiment: Blockade of L-type calcium channel in Wistar rat tail artery smooth muscle cells assessed as inhibition of peak L-type barium current by whole cell patch clamp method
Aorta [6] = experiment: Ratio of compound IC50 to diltiazem IC50 for vasorelaxant activity in 80 mM K+-depolarized guinea pig thoracic aortic strip; type: functional, Cavia porcellus
Ileum [7] = experiment: Muscle relaxant activity in 80 mM K+-depolarized guinea pig ileum longitudinal smooth muscle assessed as inhibition of calcium-induced contraction; type: functional, tissue-based; settings: Cavia porcellus; procedure, shortened: as §1
[8] = Ratio of diltiazem EC50 to compound EC50 for negative inotropic activity in guinea pig left atrium; type: functional, Cavia porcellus, Cardiac atrium
[9] = Negative chronotropic activity in guinea pig right atrium assessed as decrease in atrial rate at 100 uM relative to control; type: functional, Cavia porcellus, Cardiac atrium; parameters: scale not given: the % may be the effect or the level left; procedure, shortened: as §2
[10] = biological target: T1, Voltage-gated L-type calcium channel; experiment: Displacement of [3H]diltiazem from […] binding site of L-type calcium channel in Wistar rat cardiomyocytes by liquid scintillation counting; type: cell-based
Procedure, shortened: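 Thawed rat cardiomyocytes (200 μg), isolated by collagenase/dispase perfusion and pooled from at least two animals. Incubated with 5 nM [3H]diltiazem and unlabeled ligand (0.1 nM to 100 μM) in 50 mM Tris pH 7.4, 25 °C, 90 min. Reaction stopped by filtration through PEI-soaked GF/B filters, then scintillation counting. Nonspecific binding defined with 100 μM diltiazem. Run in triplicate; sigmoidal fit of % specific binding.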

Aorta [11] = experiment: Vasorelaxant activity in 80 mM K+-depolarized guinea pig thoracic aortic strip assessed as inhibition of calcium-induced contraction; type: functional, tissue-based; settings: Cavia porcellus; procedure, shortened: as §3
[12] = Negative inotropic activity in guinea pig left atrium assessed as decrease in atrial tension at 100 uM relative to control; type: functional, Cavia porcellus, Cardiac atrium; parameters: scale not given: the % may be the effect or the level left
Procedure, shortened: (§4)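 Isolated guinea pig left atria paced at 1 Hz (0.6-0.8 ms pulses, about 50% threshold voltage) in PSS at 35 °C, pH 7.4, gassed 95% O2-5% CO2. Isometric tension recorded after 45-60 min stabilization. Cumulative concentrations 0.1-100 μM, DMSO ≤0.3%. Reported as % decrease in developed tension vs control (n = 4-6). EC50 by Probit analysis (n = 6-8), not calculated when maximum effect was <50%.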

[13] = Negative inotropic activity in guinea pig left atrium assessed as decrease in atrial tension; type: functional, tissue-based; settings: Cavia porcellus, Cardiac atrium; procedure, shortened: as §4
[14] = Negative inotropic activity in guinea pig left atrium assessed as decrease in atrial tension at 10 uM relative to control; type: functional, Cavia porcellus, Cardiac atrium; parameters: scale not given: the % may be the effect or the level left; procedure, shortened: as §4

SMILES | inhibition (INH) (Ileum [1]) [%] | Activity [2] [%] | inhibition (INH) (Aorta [3]) [%] | inhibition (INH) (Ileum [4]) [%] | IC50 [5] [nM] | inhibition (INH) ([5]; rat) | Ratio IC50 (Aorta [6]) | IC50 (Ileum [7]) [nM] | Ratio EC50 [8] | Activity [9] [%] | inhibition (INH) [10] | IC50 (Aorta [11]) [nM] | Activity [12] [%] | EC50 [13] [nM] | Activity [14] [%]
O=S(=O)(c1ccc(Cl)cc1)N1CCCC1c1cccs1 (racemic) | 90 | 4 | 74 | 90 | 23500 | Dose-dependent effect | 2.2 | 1180 | 2.5 | 4 |  |  |  |  | 
C=CCN(c1ccccc1)S(=O)(=O)c1ccc(Cl)cc1 | 83 |  | 54 |  |  |  | 6.8 | 4320 | 2.5 | 5 | Dose-dependent effect | 17700 |  |  | 
O=S(=O)(c1ccc(Cl)cc1)N1CCC[C@@H]1c1cccs1 |  | 10 | 24 | 94 | 27100 |  |  | 1070 |  |  |  |  | 98 | 230 | 
CSC1=NCCCN1S(=O)(=O)c1ccc(Cl)cc1 | 83 |  | 57 |  |  |  | 9.7 | 14800 |  | 5 |  |  |  |  | 
O=S(=O)(c1ccc(Cl)cc1)N1CCC[C@H]1c1cccs1 |  | 7 | 83 | 69 | 22200 |  |  | 2060 |  |  |  | 5160 |  | 450 | 96
COc1ccc([C@@H]2Sc3ccccc3N(CCN(C)C)C(=O)[C@@H]2OC(C)=O)cc1 [DILTIAZEM] | 98 |  | 88 |  |  |  |  |  |  |  |  | 2600 |  | 790 | 
CCO[C@@]1(c2ccc(Br)cc2)SC=C(C)n2c1noc2=O | 3 |  | 11 |  |  |  |  |  |  | 16 |  |  |  | 70 | 
